Measured values taken from ChEMBL document CHEMBL1135748, “4-Substituted D-glutamic acid analogues: the first potent inhibitors of glutamate racemase (MurI) enzyme with antibacterial activity” (J Med Chem, 2002).
In brackets after ≈: the same amount, converted by molar mass.

Columns and labels:
[1] = Inhibitory activity against recombinant Glutamate Racemase from Streptococcus pneumoniae expressed in Escherichia coli
Method in brief: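 Enzyme purified by Ni(II) IMAC, imidazole gradient, from E. coli paste overexpressing the S. pneumoniae racemase; dialysed into Tris-HCl pH 7.8 with β-mercaptoethanol. Enzyme (6 µg mL-1) with 10 mM L-glutamate, inhibitor added before enzyme, 15 min at room temperature. Quenched with Marfey's reagent; derivatised 60 min at 40 °C. D/L-Glu separated by C18 HPLC, A340. Conversion from D/(D+L) peak areas over decreasing inhibitor concentrations gives IC50.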

Streptococcus pneumoniae [2] = experiment: In vitro whole cell growth inhibition against PN-R6 strain of Streptococcus pneumoniae; type: functional
Method in brief: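 NCCLS microtiter broth dilution. Compounds in DMSO, 2-fold serial dilutions from 250 to 0.25 µg/mL in Mueller–Hinton II broth plus 5% lysed horse blood. Inoculum 5 × 10^5 CFU/mL; final DMSO 2.5%. Incubated overnight at 35 °C. MIC is the lowest concentration visibly inhibiting growth.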

Staphylococcus aureus = experiment: Antibacterial activity against Staphylococcus aureus 027 strain; type: functional
Streptococcus pneumoniae [3] = experiment: Antibacterial activity against Streptococcus pneumoniae R6 strain; type: functional
Streptococcus pneumoniae [4] = experiment: Antibacterial activity against Streptococcus pneumoniae Park1 strain; type: functional
Moraxella catarrhalis = experiment: Antibacterial activity against Moraxella catarrhalis BC-1 strain; type: functional

IC50 [1] | MIC (Streptococcus pneumoniae [2]) | MIC (Staphylococcus aureus) | MIC (Streptococcus pneumoniae [3]) | MIC (Streptococcus pneumoniae [4]) | MIC (Moraxella catarrhalis) | SMILES
0.13 mg/L | 0.5 mg/L (≈ 1.58 µM) | – | – | – | – | N[C@H](C[C@H](Cc1cccc(Br)c1)C(=O)O)C(=O)O
9.1 mg/L | 3.9 mg/L (≈ 13.5 µM) | – | – | – | – | N[C@H](C[C@H](C/C=C/C=C/c1ccccc1)C(=O)O)C(=O)O
5.5 mg/L | 31.3 mg/L (≈ 169 µM) | – | – | – | – | C#CC[C@@H](C[C@@H](N)C(=O)O)C(=O)O
0.6 mg/L | 2 mg/L (≈ 7.37 µM) | – | – | – | – | N[C@H](C[C@H](CCCC1CCCCC1)C(=O)O)C(=O)O
5.2 mg/L | 2 mg/L (≈ 7.09 µM) | – | – | – | – | N[C@H](C[C@H](Cc1ccc([N+](=O)[O-])cc1)C(=O)O)C(=O)O
0.5 mg/L | 3.9 mg/L (≈ 14.7 µM) | – | – | – | – | N[C@H](C[C@H](CCCc1ccccc1)C(=O)O)C(=O)O
0.3 mg/L | 0.5 mg/L (≈ 1.84 µM) | – | – | – | – | N[C@H](C[C@H](Cc1ccc(Cl)cc1)C(=O)O)C(=O)O
0.42 mg/L | 7.8 mg/L (≈ 21.5 µM) | – | – | – | – | N[C@H](C[C@H](Cc1ccc(-c2ccc3ccccc3c2)cc1)C(=O)O)C(=O)O
0.1 mg/L | 1 mg/L (≈ 4.11 µM) | – | – | – | – | N[C@H](C[C@H](Cc1cccs1)C(=O)O)C(=O)O
0.01 mg/L | 0.5 mg/L (≈ 1.53 µM) | – | – | – | – | N[C@H](C[C@H](Cc1sc2ccccc2c1Cl)C(=O)O)C(=O)O
0.3 mg/L | 0.5 mg/L (≈ 2.11 µM) | – | – | – | – | N[C@H](C[C@H](Cc1ccccc1)C(=O)O)C(=O)O
0.5 mg/L | 0.5 mg/L (≈ 1.6 µM) | – | – | – | – | N[C@H](C[C@H](C/C=C/c1ccc2ccccc2c1)C(=O)O)C(=O)O
9.8 mg/L | 62.5 mg/L (≈ 226 µM) | – | – | – | – | N[C@H](C[C@H](Cc1cc2ccccc2[nH]1)C(=O)O)C(=O)O
46.3 mg/L | 125 mg/L (≈ 377 µM) | – | – | – | – | N[C@H](C[C@H](Oc1ccc(Oc2ccccc2)cc1)C(=O)O)C(=O)O
8.2 mg/L | 31.3 mg/L (≈ 99.3 µM) | – | – | – | – | N[C@H](C[C@H](Oc1ccc(-c2ccccc2)cc1)C(=O)O)C(=O)O
0.38 mg/L | 0.24 mg/L (≈ 0.815 µM) | – | – | – | – | N[C@H](C[C@H](Cc1nc2ccccc2s1)C(=O)O)C(=O)O
0.1 mg/L | 0.5 mg/L (≈ 1.87 µM) | – | – | – | – | COc1ccc(C[C@@H](C[C@@H](N)C(=O)O)C(=O)O)cc1
0.65 mg/L | 3.9 mg/L (≈ 10.6 µM) | – | – | – | – | N[C@H](C[C@H](Cc1ccc(-c2cc3ccccc3s2)cc1)C(=O)O)C(=O)O
3 mg/L | 3.9 mg/L (≈ 12.7 µM) | – | – | – | – | N[C@H](C[C@H](Cc1cc(Cl)cc(Cl)c1)C(=O)O)C(=O)O
5.2 mg/L | 2 mg/L (≈ 7.09 µM) | – | – | – | – | N[C@H](C[C@H](Cc1cccc([N+](=O)[O-])c1)C(=O)O)C(=O)O
6.3 mg/L | 31.3 mg/L (≈ 99 µM) | – | – | – | – | N[C@H](C[C@H](Cc1ccccc1Br)C(=O)O)C(=O)O
0.7 mg/L | 0.5 mg/L (≈ 1.6 µM) | – | – | – | – | N[C@H](C[C@H](Cc1cccc(-c2ccccc2)c1)C(=O)O)C(=O)O
0.49 mg/L | 15.6 mg/L (≈ 42 µM) | – | – | – | – | N[C@H](C[C@H](Cc1ccc(NC(=O)Nc2ccccc2)cc1)C(=O)O)C(=O)O

IC50 [1] | MIC (Streptococcus pneumoniae [2]) | MIC (Staphylococcus aureus) | MIC (Streptococcus pneumoniae [3]) | MIC (Streptococcus pneumoniae [4]) | MIC (Moraxella catarrhalis) | SMILES
0.5 mg/L | 0.24 mg/L (≈ 0.791 µM) | – | – | – | – | N[C@H](C[C@H](Cc1cccc(-c2ccco2)c1)C(=O)O)C(=O)O
0.37 mg/L | 2 mg/L (≈ 7.65 µM) | – | – | – | – | N[C@H](C[C@H](CC#Cc1ccccc1)C(=O)O)C(=O)O
> 100 mg/L | > 250 mg/L | – | – | – | – | N[C@H](C[C@H](Cc1ccccc1-c1ccccc1)C(=O)O)C(=O)O
0.1 mg/L | 0.24 mg/L (≈ 0.866 µM) | – | – | – | – | N[C@H](C[C@H](Cc1cc2ccccc2o1)C(=O)O)C(=O)O
0.036 mg/L | 0.24 mg/L (≈ 0.818 µM) | > 250 mg/L | 0.24 mg/L (≈ 0.818 µM) | 0.24 mg/L (≈ 0.818 µM) | > 250 mg/L | N[C@H](C[C@H](Cc1cc2ccccc2s1)C(=O)O)C(=O)O
0.32 mg/L | 0.24 mg/L (≈ 0.751 µM) | – | – | – | – | N[C@H](C[C@H](Cc1ccc(-c2ccsc2)cc1)C(=O)O)C(=O)O
26.5 mg/L | 62.5 mg/L (≈ 261 µM) | – | – | – | – | N[C@H](C[C@H](Oc1ccccc1)C(=O)O)C(=O)O
0.8 mg/L | 0.5 mg/L (≈ 1.64 µM) | – | – | – | – | N[C@H](C[C@H](Cc1cccc(C(F)(F)F)c1)C(=O)O)C(=O)O
0.8 mg/L | 7.8 mg/L (≈ 25.6 µM) | – | – | – | – | N[C@H](C[C@H](Cc1ccc(C(F)(F)F)cc1)C(=O)O)C(=O)O
0.078 mg/L | 1 mg/L (≈ 3.19 µM) | – | – | – | – | N[C@H](C[C@H](Cc1ccc(-c2ccccc2)cc1)C(=O)O)C(=O)O
0.3 mg/L | 0.5 mg/L (≈ 1.35 µM) | – | – | – | – | N[C@H](C[C@H](Cc1cccc(-c2cc3ccccc3s2)c1)C(=O)O)C(=O)O
3.4 mg/L | 1 mg/L (≈ 3.68 µM) | – | – | – | – | N[C@H](C[C@H](Cc1cccc(Cl)c1)C(=O)O)C(=O)O
10.2 mg/L | > 250 mg/L | – | – | – | – | N[C@H](C[C@H](Cc1ccc(NS(=O)(=O)c2ccccc2)cc1)C(=O)O)C(=O)O
7.1 mg/L | 3.9 mg/L (≈ 14.4 µM) | – | – | – | – | N[C@H](C[C@H](Cc1ccccc1Cl)C(=O)O)C(=O)O
> 100 mg/L | > 250 mg/L | – | – | – | – | N[C@H](C[C@H](Cc1cc(C(F)(F)F)cc(C(F)(F)F)c1)C(=O)O)C(=O)O
5.6 mg/L | 3.9 mg/L (≈ 13.6 µM) | – | – | – | – | N[C@H](C[C@H](Cc1cccc2ccccc12)C(=O)O)C(=O)O
9.4 mg/L | 62.5 mg/L (≈ 223 µM) | – | – | – | – | N[C@H](C[C@H](CNC(=O)c1ccccc1)C(=O)O)C(=O)O
0.1 mg/L | 0.4 mg/L (≈ 1.52 µM) | – | – | – | – | N[C@H](C[C@H](C/C=C/c1ccccc1)C(=O)O)C(=O)O
1.7 mg/L | 7.8 mg/L (≈ 26.6 µM) | – | – | – | – | N[C@H](C[C@H](Cc1csc2ccccc12)C(=O)O)C(=O)O
0.6 mg/L | 1 mg/L (≈ 3.41 µM) | – | – | – | – | CC(C)(C)c1ccc(C[C@@H](C[C@@H](N)C(=O)O)C(=O)O)cc1
81 mg/L | > 250 mg/L | – | – | – | – | COc1cc(C[C@@H](C[C@@H](N)C(=O)O)C(=O)O)cc(OC)c1OC
0.1 mg/L | 0.25 mg/L (≈ 0.87 µM) | > 250 mg/L | 0.25 mg/L (≈ 0.87 µM) | 3.9 mg/L (≈ 13.6 µM) | 62.5 mg/L (≈ 218 µM) | N[C@H](C[C@H](Cc1ccc2ccccc2c1)C(=O)O)C(=O)O
0.2 mg/L | 0.5 mg/L (≈ 1.87 µM) | – | – | – | – | COc1cccc(C[C@@H](C[C@@H](N)C(=O)O)C(=O)O)c1
